The source made the active and inactive calls. The rule behind the calls is not given here.
Legend:
[1] = test system: Trypanosoma brucei rhodesiense; assay: Trypanocidal activity against bloodstream form of Trypanosoma brucei rhodesiense STIB900 infected in NMRI mouse assessed as mean parasitemia relapse day at 5 mg/kg, ip qd administered for 4 days; format: functional; details: route intraperitoneal
Procedure, shortened: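 Mice infected with STIB900 received 4 consecutive daily intraperitoneal doses, 4 mice per group. The secondary endpoint was mean relapse day post-infection, which separates weaker compounds; mice surviving 60 days without parasitemia relapse were scored as cured.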

[2] = test system: Trypanosoma brucei rhodesiense; assay: Antitrypanosomal activity against Trypanosoma brucei rhodesiense STIB900 assessed as growth inhibition after 70 hrs by Alamar blue assay; format: functional, organism-based; details: STIB900, 70 h
[3] = test system: Trypanosoma brucei rhodesiense; assay: Trypanocidal activity against bloodstream form of Trypanosoma brucei rhodesiense STIB900 infected in NMRI mouse assessed as decrease in parasitemia at 5 mg/kg, ip qd administered for 4 days measured once per week until 60 days by microscopic analysis; format: functional, organism-based; set-up: dose 5 mg/kg
Procedure, shortened: (§1)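 Mice infected with T. b. rhodesiense STIB900 received one dose daily for 4 consecutive days, 4 mice per group. Diamidines were given intraperitoneally and prodrugs orally. The primary endpoint was cures per group: a mouse counted as cured if it survived 60 days post-infection without parasitemia relapse.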

L6 = assay: Cytotoxicity against rat L6 cells assessed as cell viability after 70 hrs by Alamar blue assay; format: cell-based; details: L6, 70 h
[4] = Selectivity index, ratio of IC50 for rat L6 cells to IC50 for Trypanosoma brucei rhodesiense STIB900; format: toxicity, cell-based; details: read-out: Ratio IC50
Procedure, shortened: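 Ratio of IC50 in L6 rat myoblast cytotoxicity assay to IC50 against T. b. rhodesiense STIB900; each IC50 is the mean of two independent assays.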

[5] = Selectivity index, ratio of IC50 for rat L6 cells to IC50 for chloroquine/pyrimethamine-resistant Plasmodium falciparum K1 infected in human red blood cells; format: toxicity, cell-based; details: read-out: Ratio IC50
Procedure, shortened: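 Ratio of IC50 in L6 rat myoblast cytotoxicity assay to IC50 against P. falciparum K1; each IC50 is the mean of two independent assays.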

Plasmodium falciparum = assay: Antiplasmodial activity against chloroquine/pyrimethamine-resistant Plasmodium falciparum K1 infected in human red blood cells assessed as [3H]-hypoxanthine incorporation incubated for 48 hrs prior to [3H]-hypoxanthine addition measured after 24 hrs by liquid scintillation counting analysis; format: functional, organism-based
[6] = test system: Trypanosoma brucei rhodesiense; assay: Trypanocidal activity against bloodstream form of Trypanosoma brucei rhodesiense STIB900 infected in NMRI mouse assessed as mean survival days at 5 mg/kg, ip qd administered for 4 days; format: functional
Procedure, shortened: (§2)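 Mice infected with T. b. rhodesiense STIB900 (acute model) dosed once daily for 4 consecutive days, ip (diamidines) or oral (prodrugs). Cure means survival to 60 days post infection without parasitemia relapse. Mean survival days post infection are averaged over all mice, with cured mice counted as >60 days.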

[7] = test system: Trypanosoma brucei rhodesiense; assay: Trypanocidal activity against bloodstream form of Trypanosoma brucei rhodesiense STIB900 infected in NMRI mouse assessed as mean survival days at 20 mg/kg, ip qd administered for 4 days; format: functional; details: route intraperitoneal; procedure, shortened: as §2
[8] = test system: Trypanosoma brucei rhodesiense; assay: Trypanocidal activity against bloodstream form of Trypanosoma brucei rhodesiense STIB900 infected in NMRI mouse assessed as decrease in parasitemia at 20 mg/kg, ip qd administered for 4 days measured once per week until 60 days by microscopic analysis; format: functional, organism-based; set-up: dose 20 mg/kg; procedure, shortened: as §1
[9] = test system: Trypanosoma brucei rhodesiense; assay: Trypanocidal activity against bloodstream form of Trypanosoma brucei rhodesiense STIB900 infected in NMRI mouse assessed as decrease in parasitemia at 25 mg/kg, po qd administered for 4 days measured once per week until 60 days by microscopic analysis; format: functional, organism-based; set-up: dose 25 mg/kg; procedure, shortened: as §1
[10] = test system: Trypanosoma brucei rhodesiense; assay: Trypanocidal activity against bloodstream form of Trypanosoma brucei rhodesiense STIB900 infected in NMRI mouse assessed as mean survival days at 25 mg/kg, po qd administered for 4 days; format: functional; procedure, shortened: as §2
[11] = test system: Trypanosoma brucei rhodesiense; assay: Trypanocidal activity against bloodstream form of Trypanosoma brucei rhodesiense STIB900 infected in NMRI mouse assessed as mean survival days at 100 mg/kg, po qd administered for 4 days; format: functional; procedure, shortened: as §2

Cl.Cl.N=C(N)c1ccc(-c2cc(-c3cc(C(=N)N)ccn3)no2)cc1
Time [1]: 15.5 days
IC50 [2]: 52.8 nM
Activity [3]: inactive
IC50 (L6): 71200 nM
selectivity ratio [4]: 1350
selectivity ratio [5]: 14200
IC50 (Plasmodium falciparum): 5 nM

COc1cc(C(=N)N)ccc1-c1cc(-c2ccc(C(=N)N)cc2)no1.Cl.Cl
MSD ([6]; route intraperitoneal): >48.75 days
MSD [7]: >50.25 days

Cl.Cl.N=C(N)c1ccc(-c2cc(-c3cccc(C(=N)N)c3)no2)cc1
Activity [8]: inactive
MSD [7]: >29.25 days

Cl.Cl.N=C(N)c1ccc(-c2cc(-c3ccc(C(=N)N)nc3)on2)cn1
Time [1]: 24 days
IC50 [2]: 6.2 nM
IC50 (L6): 2460 nM
selectivity ratio [4]: 398
selectivity ratio [5]: 6650
IC50 (Plasmodium falciparum): 0.4 nM

COc1ccc(C(=N)N)cc1-c1cc(-c2ccc(C(=N)N)cc2)on1.Cl.Cl
MSD ([6]; route intraperitoneal): >60 days
Activity [8]: Active
MSD [7]: >60 days

Cl.Cl.Cl.N=C(N)c1ccc(-c2cc(-c3cc(C(=N)N)ccc3Cl)on2)cc1
MSD [6]: inactive
Time [1]: 8.75 days
Activity [3]: inactive

COc1ccc(C(=N)N)cc1-c1cc(-c2cccc(C(=N)N)c2)no1.Cl.Cl
MSD [6]: inactive
Time [1]: 22.3 days

Cl.Cl.N=C(N)c1ccc(-c2cc(-c3cncc(C(=N)N)c3)no2)cc1
Time [1]: 15 days
IC50 [2]: 16 nM
IC50 (L6): 4320 nM
selectivity ratio [4]: 270
selectivity ratio [5]: 1170
IC50 (Plasmodium falciparum): 3.7 nM

CO/N=C(\N)c1cccc(-c2cc(-c3ccc(/C(N)=N/OC)cc3Cl)on2)c1.Cl.Cl.Cl
Activity [9]: inactive
MSD [10]: 14 days

Cl.Cl.Cl.N=C(N)c1cccc(-c2cc(-c3ccc(C(=N)N)cc3Cl)on2)c1
MSD [6]: inactive
Activity [8]: Active
Time [1]: 16 days
MSD [7]: >60 days

COc1cc(C(=N)N)ccc1-c1cc(-c2cccc(C(=N)N)c2)no1.Cl.Cl
MSD [6]: inactive
Time [1]: 18 days
Activity [3]: inactive

COc1cc(/C(N)=N/O)ccc1-c1cc(-c2ccc(/C(N)=N/O)cc2OC)on1.Cl.Cl
Activity [9]: inactive
MSD [10]: 12 days

CO/N=C(\N)c1ccc(-c2cc(-c3cccc(/C(N)=N/OC)c3)no2)cc1.Cl.Cl
Activity [9]: inactive
MSD [10]: 8 days

Cl.Cl.N=C(N)c1ccc(-c2cc(-c3cc(C(=N)N)ccc3[N+](=O)[O-])no2)cc1
MSD ([6]; route intraperitoneal): 29.75 days
Time [1]: 17 days
Activity [3]: inactive

Cl.Cl.N/C(=N\O)c1cccc(-c2cc(-c3cccc(/C(N)=N/O)c3)on2)c1
Activity [9]: inactive
MSD [10]: 7.5 days

CO/N=C(\N)c1ccc(-c2cc(-c3cccc(/C(N)=N/OC)c3)on2)cc1.Cl.Cl
Activity [9]: inactive
MSD [10]: 31.25 days

Cl.Cl.N=C(N)c1ccc(-c2cc(-c3cccc(C(=N)N)c3)on2)cc1
MSD ([6]; route intraperitoneal): >49.25 days
MSD [7]: >51.25 days

Cl.N=C(N)c1cncc(-c2cc(-c3ccc(C(=N)N)nc3)no2)c1
MSD ([6]; route intraperitoneal): >60 days
Time [1]: 60 days
IC50 [2]: 19.1 nM
IC50 (L6): 2110 nM
selectivity ratio [4]: 111
selectivity ratio [5]: 440
IC50 (Plasmodium falciparum): 4.8 nM

Cl.Cl.N=C(N)c1cncc(-c2cc(-c3ccc(C(=N)N)nc3)on2)c1
Time [1]: 25.25 days
IC50 [2]: 23.9 nM
Activity [3]: inactive
IC50 (L6): 4910 nM
selectivity ratio [4]: 206
selectivity ratio [5]: 1400
IC50 (Plasmodium falciparum): 3.5 nM

COc1cc(/C(N)=N/O)ccc1-c1cc(-c2cccc(/C(N)=N/O)c2)on1.Cl.Cl
Activity [9]: inactive
MSD [10]: 17.5 days

COc1c(/C(N)=N/O)cccc1-c1cc(-c2ccc(/C(N)=N/O)cc2)no1.Cl.Cl
Activity [9]: inactive
MSD [10]: 25.75 days

CO/N=C(\N)c1cccc(-c2cc(-c3ccc(/C(N)=N/OC)cc3OC)on2)c1.Cl.Cl
Activity [9]: inactive
MSD [10]: 7.25 days

Cl.Cl.N=C(N)c1ccc(-c2cc(-c3ccc(C(=N)N)nc3)no2)cc1
Time [1]: 25.7 days
IC50 [2]: 5.9 nM
IC50 (L6): 2490 nM
selectivity ratio [4]: 423
selectivity ratio [5]: 6330
IC50 (Plasmodium falciparum): 0.4 nM

Cl.Cl.N=C(N)c1ccc(-c2cc(-c3cccc(C(=N)N)c3)on2)nc1
MSD ([6]; route intraperitoneal): >60 days
Time [1]: 53 days
IC50 [2]: 13.6 nM
IC50 (L6): 121000 nM
selectivity ratio [4]: 8900
selectivity ratio [5]: 17400
IC50 (Plasmodium falciparum): 7 nM

COc1ccc(C(=N)N)cc1-c1cc(-c2cc(C(=N)N)ccc2OC)on1.Cl.Cl
MSD ([6]; route intraperitoneal): >50 days
Time [1]: 26 days
Activity [3]: inactive

CO/N=C(\N)c1ccc(-c2cc(-c3cc(/C(N)=N/OC)ccc3[N+](=O)[O-])no2)cc1.Cl.Cl
Activity [9]: inactive
MSD [10]: 13.5 days

COc1cc(/C(N)=N/O)ccc1-c1cc(-c2ccc(/C(N)=N/O)cc2)no1.Cl.Cl
Activity [9]: inactive
MSD [10]: 26.25 days

Cl.Cl.N/C(=N\O)c1ccc(-c2cc(-c3cccc(/C(N)=N/O)c3)on2)cc1
MSD [11]: >43.5 days

COc1ccc(C(=N)N)cc1-c1cc(-c2ccc(C(=N)N)cc2)no1.Cl.Cl
MSD ([6]; route intraperitoneal): >60 days
Activity [8]: Active
MSD [7]: >60 days

Cl.Cl.N=C(N)c1cccc(-c2cc(-c3cccc(C(=N)N)c3)on2)c1
MSD ([6]; route intraperitoneal): 21.75 days
Activity [3]: inactive
MSD [7]: >58 days

Cl.Cl.Cl.N=C(N)c1ccc(-c2cc(-c3cc(C(=N)N)ccc3Cl)no2)cc1
MSD [6]: inactive
Time [1]: 7.75 days
Activity [3]: inactive

CO/N=C(\N)c1ccc(-c2cc(-c3ccc(/C(N)=N/OC)cc3OC)no2)cc1.Cl.Cl
Activity [9]: inactive
MSD [10]: 27 days

Cl.Cl.N=C(N)c1cccc(-c2cc(-c3ccc(C(=N)N)cc3[N+](=O)[O-])no2)c1
MSD [6]: inactive
Time [1]: 13 days
Activity [3]: inactive

Cl.Cl.N=C(N)c1cccc(-c2cc(-c3ccc(C(=N)N)cc3[N+](=O)[O-])on2)c1
MSD [6]: inactive
Time [1]: 12.25 days
Activity [3]: inactive

COc1cc(C(=N)N)ccc1-c1cc(-c2cccc(C(=N)N)c2)on1.Cl.Cl
MSD [6]: inactive
Time [1]: 36.25 days
Activity [3]: inactive

Cl.Cl.N/C(=N\O)c1ccc(-c2cc(-c3cc(/C(N)=N/O)ccc3[N+](=O)[O-])no2)cc1
Activity [9]: inactive
MSD [10]: 7.25 days

Cl.Cl.Cl.N/C(=N\O)c1cccc(-c2cc(-c3ccc(/C(N)=N/O)cc3Cl)on2)c1
Activity [9]: inactive
MSD [10]: 8.5 days

Cl.Cl.N/C(=N\O)c1ccc(-c2cc(-c3ccc(/C(N)=N/O)cc3)on2)cc1
MSD [11]: >40.5 days

— ChEMBL document CHEMBL3102749, “Antiprotozoal activity of dicationic 3,5-diphenylisoxazoles, their prodrugs and aza-analogues” (Bioorg Med Chem, 2014)
